Results as given in ChEMBL document CHEMBL1649422, “Synthesis and molecular modeling of novel tetrahydro-β-carboline derivatives with phosphodiesterase 5 inhibitory and anticancer properties” (J Med Chem, 2011).
pIC50: −log10 of the molar value.

How the values were obtained:
[1] = tested on: MDA-MB-231; test: Growth inhibition of human MDA-MB-231 cells at 10 uM after 72 hrs by luminescence assay; assay type: functional; settings: MDA-MB-231, 72 h
[2] = tested on: MDA-MB-231; test: Growth inhibition of human MDA-MB-231 cells after 72 hrs by luminescence assay; assay type: functional, cell-based; settings: MDA-MB-231, 72 h
How it was run: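 MDA-MB-231 cells grown in RPMI 1640 with 5% FBS, 2 mM glutamine and antibiotics at 37 °C, 5% CO2. Cells were harvested at 70–90% confluence, used only if viability >95%, and seeded at 5000 cells/well. Dosing followed 18–24 h later, with final DMSO 0.1%. Viability was read after 72 h by CellTiter-Glo luminescence. IC50 came from eight concentrations in quadruplicate, fitted to a four-parameter logistic.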

[3] = target: T1, cGMP-specific 3',5'-cyclic phosphodiesterase (Homo sapiens, UniProt O76074); test: Inhibition of human recombinant PDE5 at 10 uM after 30 mins by fluorescence polarization assay
[4] = target: T1, cGMP-specific 3',5'-cyclic phosphodiesterase; test: Inhibition of human recombinant PDE5 after 30 mins by fluorescence polarization assay
How it was run: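 Recombinant human PDE5A at 12.5 units/mL was preincubated 30 min with compound or vehicle. Then 50 nM TAMRA-cGMP was added and the mix incubated 1.5 h at 30 °C. IMAP binding reagent was added for 30 min at 30 °C and fluorescence polarization read. IC50 came from a 10-concentration series in quadruplicate, fitted to a four-parameter logistic.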

[5] = target: T1, cGMP-specific 3',5'-cyclic phosphodiesterase; test: Inhibition of human recombinant PDE5A-mediated hydrolysis of cGMP after 30 mins by fluorescence polarization assay
[6] = target: T2, cGMP-inhibited 3',5'-cyclic phosphodiesterase 3B (Homo sapiens, UniProt Q13370); test: Inhibition of human recombinant PDE3B-mediated hydrolysis of cAMP after 30 mins by fluorescence polarization assay
How it was run: (§1)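 Recombinant human enzyme levels were PDE3B 10 units/mL, PDE4B 400 units/mL and PDE11A 50 units/mL. Enzyme was preincubated with compound or vehicle for 30 min. Substrate was then added: 50 nM TAMRA-cGMP and/or 50 nM fluorescein-cAMP. Reactions ran 1.5 h at 30 °C, followed by IMAP binding reagent for 30 min at 30 °C. Fluorescence polarization was read. IC50 came from a 10-concentration series in quadruplicate, fitted to a four-parameter logistic.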

[7] = target: T2, cGMP-inhibited 3',5'-cyclic phosphodiesterase 3B; test: Inhibition of human recombinant PDE3B-mediated hydrolysis of cGMP after 30 mins by fluorescence polarization assay; how it was run: as §1
[8] = target: 3',5'-cyclic-AMP phosphodiesterase 4B (Homo sapiens, UniProt Q07343); test: Inhibition of human recombinant PDE4B-mediated hydrolysis of cAMP after 30 mins by fluorescence polarization assay
How it was run: as §1, with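 “fluorescein-cAMP.” for “fluorescein-cAMP. Reactions ran 1.5 h at 30 °C, followed by IMAP binding reagent for 30 min at 30 °C.”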

[9] = target: T3, Dual 3',5'-cyclic-AMP and -GMP phosphodiesterase 11A (Homo sapiens, UniProt Q9HCR9); test: Inhibition of human recombinant PDE11A-mediated hydrolysis of cAMP after 30 mins by fluorescence polarization assay
How it was run: as §1, with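 “fluorescein-cAMP.” for “fluorescein-cAMP. Reactions ran 1.5 h at 30 °C, followed by IMAP binding reagent for 30 min at 30 °C.”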

[10] = target: T3, Dual 3',5'-cyclic-AMP and -GMP phosphodiesterase 11A; test: Inhibition of human recombinant PDE11A-mediated hydrolysis of cGMP after 30 mins by fluorescence polarization assay
How it was run: as §1, with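 “fluorescein-cAMP.” for “fluorescein-cAMP. Reactions ran 1.5 h at 30 °C, followed by IMAP binding reagent for 30 min at 30 °C.”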

T2 sequence (Q13370 whole entry): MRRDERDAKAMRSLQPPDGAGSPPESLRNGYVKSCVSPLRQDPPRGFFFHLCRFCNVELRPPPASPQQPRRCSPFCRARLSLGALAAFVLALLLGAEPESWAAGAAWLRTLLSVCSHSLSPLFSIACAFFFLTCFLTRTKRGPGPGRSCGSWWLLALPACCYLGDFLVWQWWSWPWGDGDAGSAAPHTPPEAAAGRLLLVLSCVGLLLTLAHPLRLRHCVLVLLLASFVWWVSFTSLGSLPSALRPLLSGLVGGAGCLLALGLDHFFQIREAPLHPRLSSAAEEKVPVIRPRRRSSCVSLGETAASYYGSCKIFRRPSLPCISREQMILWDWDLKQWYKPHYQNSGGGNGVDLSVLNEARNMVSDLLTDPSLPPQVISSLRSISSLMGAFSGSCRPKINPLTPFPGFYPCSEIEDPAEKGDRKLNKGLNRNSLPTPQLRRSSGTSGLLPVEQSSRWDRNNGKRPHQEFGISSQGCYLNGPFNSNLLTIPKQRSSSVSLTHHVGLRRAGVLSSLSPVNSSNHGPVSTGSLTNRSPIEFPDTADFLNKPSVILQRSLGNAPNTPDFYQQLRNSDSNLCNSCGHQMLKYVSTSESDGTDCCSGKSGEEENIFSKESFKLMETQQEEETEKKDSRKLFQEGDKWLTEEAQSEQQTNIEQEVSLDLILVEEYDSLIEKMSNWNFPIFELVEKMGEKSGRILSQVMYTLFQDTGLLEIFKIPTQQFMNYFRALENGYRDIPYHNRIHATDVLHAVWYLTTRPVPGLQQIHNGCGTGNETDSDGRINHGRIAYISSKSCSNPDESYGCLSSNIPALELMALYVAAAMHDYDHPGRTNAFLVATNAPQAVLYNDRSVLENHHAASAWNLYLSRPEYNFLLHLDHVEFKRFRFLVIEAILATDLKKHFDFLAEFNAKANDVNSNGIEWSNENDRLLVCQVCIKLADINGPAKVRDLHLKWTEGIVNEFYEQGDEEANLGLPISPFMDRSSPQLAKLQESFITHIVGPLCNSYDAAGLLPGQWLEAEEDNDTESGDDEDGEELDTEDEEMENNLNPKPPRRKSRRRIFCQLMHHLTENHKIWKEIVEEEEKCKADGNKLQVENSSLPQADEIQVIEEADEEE
Chain of 3',5'-cyclic-AMP phosphodiesterase 4B (Q07343 whole entry): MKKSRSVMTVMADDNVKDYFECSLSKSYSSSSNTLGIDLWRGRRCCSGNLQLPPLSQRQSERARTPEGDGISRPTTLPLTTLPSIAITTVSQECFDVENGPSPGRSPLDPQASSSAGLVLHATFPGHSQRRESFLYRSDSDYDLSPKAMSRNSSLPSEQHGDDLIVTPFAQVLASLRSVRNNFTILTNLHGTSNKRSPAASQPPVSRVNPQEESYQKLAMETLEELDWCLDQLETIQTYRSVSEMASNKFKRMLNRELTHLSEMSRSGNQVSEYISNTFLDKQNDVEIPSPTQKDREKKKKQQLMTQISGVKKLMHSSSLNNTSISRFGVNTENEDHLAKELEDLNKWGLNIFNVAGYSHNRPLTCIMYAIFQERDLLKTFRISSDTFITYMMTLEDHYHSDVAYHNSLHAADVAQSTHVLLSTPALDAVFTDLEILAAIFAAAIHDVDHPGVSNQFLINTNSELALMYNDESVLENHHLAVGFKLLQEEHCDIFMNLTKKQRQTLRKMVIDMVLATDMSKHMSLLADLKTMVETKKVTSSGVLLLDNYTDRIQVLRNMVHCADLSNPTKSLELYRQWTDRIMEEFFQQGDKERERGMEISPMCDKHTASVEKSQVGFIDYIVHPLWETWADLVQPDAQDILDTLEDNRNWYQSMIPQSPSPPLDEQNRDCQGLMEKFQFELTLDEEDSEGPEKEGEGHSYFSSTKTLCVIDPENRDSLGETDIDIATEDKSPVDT
T3 sequence (Q9HCR9 whole entry): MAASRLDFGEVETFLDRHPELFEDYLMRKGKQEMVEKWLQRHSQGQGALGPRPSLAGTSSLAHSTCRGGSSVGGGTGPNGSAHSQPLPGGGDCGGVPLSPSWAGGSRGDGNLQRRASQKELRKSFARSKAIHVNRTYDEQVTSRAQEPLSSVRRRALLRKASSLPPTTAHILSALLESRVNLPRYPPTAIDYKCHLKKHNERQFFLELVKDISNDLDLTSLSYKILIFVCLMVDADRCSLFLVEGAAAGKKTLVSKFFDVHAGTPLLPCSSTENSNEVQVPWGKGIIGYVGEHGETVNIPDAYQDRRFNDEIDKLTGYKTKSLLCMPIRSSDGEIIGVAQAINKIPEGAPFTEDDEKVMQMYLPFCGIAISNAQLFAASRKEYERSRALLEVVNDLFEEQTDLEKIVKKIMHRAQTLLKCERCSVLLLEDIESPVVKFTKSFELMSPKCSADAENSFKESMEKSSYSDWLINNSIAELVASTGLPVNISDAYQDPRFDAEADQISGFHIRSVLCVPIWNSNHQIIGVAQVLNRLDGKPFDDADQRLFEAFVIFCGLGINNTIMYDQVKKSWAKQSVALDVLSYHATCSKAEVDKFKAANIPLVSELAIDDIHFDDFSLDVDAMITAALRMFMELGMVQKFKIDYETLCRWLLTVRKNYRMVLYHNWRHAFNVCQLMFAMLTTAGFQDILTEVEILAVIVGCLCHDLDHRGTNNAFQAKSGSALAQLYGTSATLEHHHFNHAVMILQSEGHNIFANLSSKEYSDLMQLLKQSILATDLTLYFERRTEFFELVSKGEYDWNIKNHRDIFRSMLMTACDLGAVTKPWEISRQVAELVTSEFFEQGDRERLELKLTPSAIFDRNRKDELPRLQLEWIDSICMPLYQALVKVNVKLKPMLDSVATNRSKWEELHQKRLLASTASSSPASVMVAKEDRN

Structure (SMILES)	pIC50 [2]	inhibition [3] [%]	pIC50 [4]	pIC50 [5]	pIC50 [6]	pIC50 [7]	pIC50 [8]	pIC50 [9]	pIC50 [10]	inhibition at 10 µM [1] [%]
CC(C)(C)N1C(=O)[C@H]2Cc3c([nH]c4ccccc34)[C@H](c3ccc(Cl)cc3Cl)N2C1=O	6.19	73	5.83							65
COC(=O)[C@H]1Cc2c([nH]c3ccccc23)[C@H](c2ccc(Cl)cc2Cl)N1	5.17	40								78
CCCCN1CC(=O)N2[C@@H](c3ccc(Cl)cc3Cl)c3[nH]c4ccccc4c3C[C@H]2C1=O	5.48	78	5.35							82
CC(C)(C)N1CC(=O)N2[C@@H](c3ccc(Cl)cc3Cl)c3[nH]c4ccccc4c3C[C@@H]2C1=O	5.53		5.90							
COC(=O)[C@H]1Cc2c([nH]c3ccccc23)[C@@H](c2ccc(Cl)cc2Cl)N1C(=O)CCl	6.25	66	5.64							
CCCCN1CC(=O)N2[C@@H](c3ccc(Cl)cc3Cl)c3[nH]c4ccccc4c3C[C@@H]2C1=O	5.92	69	5.95							65
CC(C)(C)N1CC(=O)N2[C@@H](c3ccc(Cl)cc3Cl)c3[nH]c4ccccc4c3C[C@H]2C1=O	5.59	78	5.87							
COC(=O)[C@@H]1Cc2c([nH]c3ccccc23)[C@H](c2ccc(Cl)c(Cl)c2)N1	5.16	18								62
CCN1CC(=O)N2[C@H](c3ccc(Cl)c(Cl)c3)c3[nH]c4ccccc4c3C[C@H]2C1=O		78	5.69							50
COC(=O)[C@@H]1Cc2c([nH]c3ccccc23)[C@H](c2c(Cl)cccc2Cl)N1C(=O)CCl		67	6.14							30
CCN1C(=O)[C@H]2Cc3c([nH]c4ccccc34)[C@@H](c3ccc(Cl)cc3Cl)N2C1=O		95	8.00	8.00	< 4.30	< 4.30	4.47	5.70	6.51	39

More lines, main results first:

pIC50 [2]	inhibition [3] [%]	pIC50 [4]	pIC50 [5]	pIC50 [6]	pIC50 [7]	pIC50 [8]	pIC50 [9]	pIC50 [10]	Structure (SMILES)	inhibition at 10 µM [1] [%]
5.49	82	5.73							CC(C)(C)N1C(=O)[C@H]2Cc3c([nH]c4ccccc34)[C@@H](c3ccc(Cl)c(Cl)c3)N2C1=O	99
5.32		5.06							CCN1C(=O)[C@@H]2Cc3c([nH]c4ccccc34)[C@H](c3ccc(Cl)c(Cl)c3)N2C1=O	
5.27	95	8.15	8.15	< 4.30	< 4.30	5.44	4.89	5.82	CCN1C(=O)[C@@H]2Cc3c([nH]c4ccccc34)[C@@H](c3ccc(Cl)cc3Cl)N2C1=O	68
5.81	90	6.59							CCN1CC(=O)N2[C@@H](c3ccc(Cl)cc3Cl)c3[nH]c4ccccc4c3C[C@@H]2C1=O	66
5.90	95	7.15							CC(C)(C)N1C(=O)[C@@H]2Cc3c([nH]c4ccccc34)[C@@H](c3ccc(Cl)cc3Cl)N2C1=O	69
5.65	80	6.23							CC(C)(C)N1C(=O)[C@H]2Cc3c([nH]c4ccccc34)[C@@H](c3ccc(Cl)cc3Cl)N2C1=O	68
5.91	38								COC(=O)[C@@H]1Cc2c([nH]c3ccccc23)[C@@H](c2ccc(Cl)cc2Cl)N1C(=O)CCl	98
5.49	90	5.92							CN1CC(=O)N2[C@@H](c3ccc(Cl)cc3Cl)c3[nH]c4ccccc4c3C[C@@H]2C1=O	65
5.34	50								COC(=O)[C@H]1Cc2c([nH]c3ccccc23)[C@H](c2ccc(Cl)c(Cl)c2)N1	100
				< 4.30	< 4.30				CN1CC(=O)N2[C@H](c3ccc4c(c3)OCO4)c3[nH]c4ccccc4c3C[C@@H]2C1=O	
5.84	80	5.64							CC(C)(C)N1C(=O)[C@@H]2Cc3c([nH]c4ccccc34)[C@H](c3ccc(Cl)c(Cl)c3)N2C1=O	70
7.15	25								COC(=O)[C@H]1Cc2c([nH]c3ccccc23)[C@H](c2ccc(Cl)cc2Cl)N1C(=O)CCl	
	91	8.70	8.70	< 4.30	< 4.30	< 4.30	6.98	7.96	CCN1CC(=O)N2[C@H](c3ccc(Cl)cc3Cl)c3[nH]c4ccccc4c3C[C@@H]2C1=O	30
5.15	82	6.07							CN1CC(=O)N2[C@@H](c3ccc(Cl)cc3Cl)c3[nH]c4ccccc4c3C[C@H]2C1=O	70
